Reference: paper PMC2834294 (Chemistry & biology, 2010)

Experiments:
[1] = test system: YFP-expressing HEK293 cells; test: Fura-2 calcium imaging, YFP-expressing HEK293 cells; type: cell-based; conditions: mean ±SEM (n≥3)
In short: (§1)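 HEK293 cells were transiently transfected (Genejammer) with the human channel construct or YFP control and measured 24 h later. Cells on glass coverslips were loaded with 4 µM fura-2-AM in bath solution (mM: 138 NaCl, 6 KCl, 2 MgCl2, 2 CaCl2, 10 HEPES, 5.5 D-glucose; pH 7.4). Compounds were applied at 10 µM and the F340/F380 ratio recorded. Values are mean ± SEM, n≥3.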

TRPML3 [2] = molecular target: T1, TRPML3 (Homo sapiens, UniProt Q8TDD5); type: cell-based; conditions: HEK293, read-out: Max % Activation (TRPML3)
T1 sequence (Q8TDD5 1-553): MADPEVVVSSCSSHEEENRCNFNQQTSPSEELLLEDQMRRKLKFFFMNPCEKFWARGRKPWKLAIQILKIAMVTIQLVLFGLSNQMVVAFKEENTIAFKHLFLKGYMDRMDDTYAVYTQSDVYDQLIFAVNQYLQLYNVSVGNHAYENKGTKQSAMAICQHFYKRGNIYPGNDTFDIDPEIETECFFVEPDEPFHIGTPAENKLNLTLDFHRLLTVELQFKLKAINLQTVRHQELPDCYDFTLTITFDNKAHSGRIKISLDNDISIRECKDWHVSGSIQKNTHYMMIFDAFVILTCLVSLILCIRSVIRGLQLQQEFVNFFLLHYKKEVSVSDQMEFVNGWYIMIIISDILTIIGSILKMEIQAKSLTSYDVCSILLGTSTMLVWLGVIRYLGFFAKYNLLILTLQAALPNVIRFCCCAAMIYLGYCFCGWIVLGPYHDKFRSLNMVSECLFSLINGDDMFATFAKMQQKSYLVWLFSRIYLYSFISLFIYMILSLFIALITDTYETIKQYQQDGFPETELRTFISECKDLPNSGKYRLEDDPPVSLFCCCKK
In short: (§2)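 HEK293 lines stably expressed YFP-fused human TRPML3 or zebrafish TRPN1 (G418 0.8 mg/ml, twice subcloned) and were plated at 1,500 cells/well for 23 h at 37 °C. After Fluo-8 loading (1 h 37 °C, 30 min RT), a 5 s basal read and 120 s post-addition read were taken. Max/basal ratios were normalized to DMSO and carbachol (87 µM).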

TRPML3 [3] = molecular target: T1, TRPML3; test: Fura-2 calcium imaging, HEK293 cells transiently expressing TRPML3; type: cell-based; conditions: for ⊗F340/F380 (TRPML3): 10 µM compound, mean ±SEM (n≥3); for kinetics of intracellular calcium increase: TRPML3-transfected HEK293 cells
In short: as §1

TRPML3 [4] = molecular target: T1, TRPML3; test: Whole-cell patch-clamp, HEK293 cells transiently transfected with TRPML3; type: cell-based; conditions: for nA/pF (-80 mV) (TRPML3): current density at −80 mV, 10 µM in standard bath solution, mean ±SEM (n≥3); for average current density relative to constitutively active TRPML3 A419P: whole-cell, −80 mV
In short: (§3)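 Whole-cell patch clamp was done on HEK293 cells 24 h after transient transfection with human TRPML3 or YFP; constitutively active TRPML3(A419P) cells served as positive control. Bath solution (mM): 138 NaCl, 5.4 KCl, 2 MgCl2, 2 CaCl2, 10 HEPES, 10 d-glucose; pH 7.4. Pipette solution (mM): 140 CsCl, 10 HEPES, 3 ATP-Na, 1 BAPTA, 2 MgCl2; pH 7.2. Compounds at 10 µM were perfused. Capacitance-normalized current at −80 mV is reported as mean ± SEM, n≥3.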

TRPML3 [5] = type: cell-based; conditions: 10 µM compound; ELS 2 mM Na+, 150 mM K+
In short: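 Whole-cell recordings used HEK293 cells expressing TRPML3 with 100% series-resistance compensation. Pipette solution (mM): 140 CsCl, 10 HEPES, 3 ATP-Na, 1 BAPTA, 2 MgCl2; pH 7.2. Compound at 10 µM was perfused in endolymph-like solution (mM: 2 NaCl, 150 KCl, 0.25 CaCl2, 10 HEPES, 10 glucose; pH 7.4) or in standard bath. Inward current at −80 mV was normalized to capacitance.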

[6] = molecular target: T2, TRPML3 coexpressed with dynamin (Homo sapiens, UniProt Q8TDD5); test: Calcium imaging, HEK293 cells coexpressing wild type dynamin with TRPML3; type: cell-based; conditions: compared to control experiments
T2 sequence (Q8TDD5 1-553): T1 sequence (Q8TDD5 1-553)
In short: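 HEK293 cells were transiently cotransfected (Genejammer) with wild-type dynamin and TRPML3 and imaged 24 h later. Cells on glass coverslips were loaded with 4 µM fura-2-AM in bath solution (mM: 138 NaCl, 6 KCl, 2 MgCl2, 2 CaCl2, 10 HEPES, 5.5 D-glucose; pH 7.4). Responses to activators were compared with control transfections.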

danio rerio TRPN1 = danio rerio TRPN1 (Danio rerio, UniProt Q7T1G6); type: cell-based; conditions: for Emax: HEK293, read-out: Max % Activation (Control); for activity against TRPN1: compounds tested from powders
In short: as §2

[7] = test system: YFP-expressing HEK293 cells; test: Whole-cell patch-clamp, YFP-expressing HEK293 cells; type: cell-based; conditions: current density at −80 mV, mean ±SEM (n≥3)
In short: as §3

[8] = molecular target: T3, TRPML3 coexpressed with TRPML1 (Homo sapiens, UniProt Q8TDD5); test: Calcium imaging, HEK293 cells coexpressing TRPML3 with TRPML1; type: cell-based; conditions: 10 µM
T3 sequence (Q8TDD5 1-553): T1 sequence (Q8TDD5 1-553)
In short: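 Human TRPML3 and TRPML1 were transiently coexpressed in HEK293 cells (Genejammer) and imaged 24 h post-transfection. Cells on glass coverslips were loaded with 4 μM fura-2-AM in bath solution (mM: 138 NaCl, 6 KCl, 2 MgCl₂, 2 CaCl₂, 10 HEPES, 5.5 D-glucose, pH 7.4) and read on a monochromator imaging system. Test compound was 10 μM. Mean ± SEM, n≥3 independent experiments, 20–30 cells each.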

cochlear hair cells = test: Recording from acutely isolated cochlear hair cells; type: cell-based, rat; conditions: up-to 100 µM; in SBS, SN-2 also in ELS
TRPML2 = molecular target: T4, TRPML2 (Homo sapiens, UniProt Q8IZK6); test: Fura-2 calcium imaging, HEK293 cells expressing TRPML2; type: cell-based; conditions: 10 µM
T4 sequence (Q8IZK6 1-566): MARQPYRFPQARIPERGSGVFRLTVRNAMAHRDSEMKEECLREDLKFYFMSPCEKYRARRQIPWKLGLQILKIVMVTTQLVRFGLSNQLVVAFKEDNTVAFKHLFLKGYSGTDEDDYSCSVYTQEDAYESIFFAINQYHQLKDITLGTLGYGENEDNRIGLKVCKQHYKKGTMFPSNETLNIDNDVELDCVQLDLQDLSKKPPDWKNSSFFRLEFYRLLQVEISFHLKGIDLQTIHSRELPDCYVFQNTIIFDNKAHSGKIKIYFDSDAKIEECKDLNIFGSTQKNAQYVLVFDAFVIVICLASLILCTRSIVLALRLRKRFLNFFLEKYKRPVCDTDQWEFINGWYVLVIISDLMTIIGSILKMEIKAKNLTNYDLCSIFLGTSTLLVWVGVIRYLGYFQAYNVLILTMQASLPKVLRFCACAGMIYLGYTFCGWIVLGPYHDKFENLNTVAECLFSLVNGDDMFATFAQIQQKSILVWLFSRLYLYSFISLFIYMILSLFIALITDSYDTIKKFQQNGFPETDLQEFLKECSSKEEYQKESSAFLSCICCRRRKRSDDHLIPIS
In short: as §1

Sequence of danio rerio TRPN1 (Q7T1G6 1-1614): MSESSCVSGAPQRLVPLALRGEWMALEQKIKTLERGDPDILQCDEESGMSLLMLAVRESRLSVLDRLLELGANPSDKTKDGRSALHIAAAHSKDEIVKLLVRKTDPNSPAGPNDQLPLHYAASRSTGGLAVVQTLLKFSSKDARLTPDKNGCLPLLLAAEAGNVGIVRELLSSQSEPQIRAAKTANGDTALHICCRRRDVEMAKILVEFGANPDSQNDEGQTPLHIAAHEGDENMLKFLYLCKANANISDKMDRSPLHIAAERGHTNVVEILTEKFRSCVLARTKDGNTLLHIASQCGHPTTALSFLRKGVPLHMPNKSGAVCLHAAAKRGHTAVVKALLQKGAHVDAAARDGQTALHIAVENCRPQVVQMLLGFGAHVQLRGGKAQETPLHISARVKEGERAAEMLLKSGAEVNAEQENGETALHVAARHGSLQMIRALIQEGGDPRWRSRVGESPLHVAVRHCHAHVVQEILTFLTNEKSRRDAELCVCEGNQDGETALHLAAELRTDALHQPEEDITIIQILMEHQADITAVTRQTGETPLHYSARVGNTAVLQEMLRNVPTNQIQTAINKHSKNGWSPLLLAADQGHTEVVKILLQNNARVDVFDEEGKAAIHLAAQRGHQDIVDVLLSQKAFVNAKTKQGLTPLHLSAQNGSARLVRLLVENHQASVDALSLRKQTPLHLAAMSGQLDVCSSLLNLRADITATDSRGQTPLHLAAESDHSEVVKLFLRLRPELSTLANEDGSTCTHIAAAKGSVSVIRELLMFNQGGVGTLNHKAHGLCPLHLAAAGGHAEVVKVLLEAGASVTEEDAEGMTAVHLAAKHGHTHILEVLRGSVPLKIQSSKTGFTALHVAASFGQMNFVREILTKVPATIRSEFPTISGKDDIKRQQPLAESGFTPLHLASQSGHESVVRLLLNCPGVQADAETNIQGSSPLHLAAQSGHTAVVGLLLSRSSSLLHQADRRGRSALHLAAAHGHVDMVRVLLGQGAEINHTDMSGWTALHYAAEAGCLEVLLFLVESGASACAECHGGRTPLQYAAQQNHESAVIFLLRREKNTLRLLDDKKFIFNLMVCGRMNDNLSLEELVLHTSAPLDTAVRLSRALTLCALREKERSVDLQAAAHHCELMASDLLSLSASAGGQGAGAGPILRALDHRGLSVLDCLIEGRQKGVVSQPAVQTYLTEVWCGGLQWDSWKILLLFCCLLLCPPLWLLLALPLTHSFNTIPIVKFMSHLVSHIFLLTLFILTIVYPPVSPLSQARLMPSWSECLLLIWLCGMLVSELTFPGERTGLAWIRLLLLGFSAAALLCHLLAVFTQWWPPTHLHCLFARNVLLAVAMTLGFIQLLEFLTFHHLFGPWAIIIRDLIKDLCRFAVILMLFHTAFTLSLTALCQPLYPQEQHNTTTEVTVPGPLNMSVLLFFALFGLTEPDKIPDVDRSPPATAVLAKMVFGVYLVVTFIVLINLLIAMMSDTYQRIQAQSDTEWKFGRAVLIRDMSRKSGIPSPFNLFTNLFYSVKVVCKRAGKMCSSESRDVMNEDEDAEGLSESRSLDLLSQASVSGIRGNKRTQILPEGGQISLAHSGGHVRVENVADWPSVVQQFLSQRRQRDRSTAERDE

| Compound | ⊗F340/F380 (Control) [1] | Emax (TRPML3 [2]) [%] | ⊗F340/F380 (TRPML3) (TRPML3 [3]) | nA/pF (-80 mV) (TRPML3) (TRPML3 [4]) [nA/pF] | increase in current densities, compound + ELS vs ELS alone or compound in SBS (TRPML3 [5]) [fold] | response when wild type dynamin coexpressed with TRPML3 in HEK293 cells [6] | EC50 (danio rerio TRPN1) [µM] | Emax (danio rerio TRPN1) [%] | nA/pF (-80 mV) (Control) [7] [nA/pF] | kinetics of intracellular calcium increase (TRPML3 [3]) | average current density relative to constitutively active TRPML3 A419P (TRPML3 [4]) | activity against TRPN1 (danio rerio TRPN1) | calcium imaging response when TRPML1 was coexpressed with TRPML3 [8] | TRPML3 channel activity in cochlear hair cells (cochlear hair cells) | response in HEK293 cells expressing TRPML2 (TRPML2) |
| --- | --- | --- | --- | --- | --- | --- | --- | --- | --- | --- | --- | --- | --- | --- | --- |
| Cc1ccc(S(=O)(=O)Nc2ccccc2-c2ccccc2)cc1 [SF-24, 4-methyl-N-(2-phenylphenyl)benzenesulfonamide] | 0.016 ±0.023 | 86 ± 7 | 0.51 ±0.05 | −0.02 ±0.01 | ≤ 10 | reduction in response | > 29.9 | 2 | – | – | – | – | – | – | – |
| CCCC(=O)Oc1c(S(=O)(=O)c2ccc(C)cc2)c(C)nn1C(C)(C)C [SF-71, [2-tert-butyl-5-methyl-4-(4-methylphenyl)sulfonylpyrazol-3-yl] butanoate] | – | 85 ± 8 | 0.75 ±0.06 | −0.08 ±0.02 | – | – | > 29.9 | 2 ± 1 | −0.012 ±0.006 | – | – | – | – | – | – |
| CC1=CC(C)(C)N(C(=O)CN2C(=O)c3ccccc3C2=O)c2ccccc21 [SF-51, 2-[2-oxo-2-(2,2,4-trimethylquinolin-1-yl)ethyl]isoindole-1,3-dione] | – | 175 ± 18 | 0.78 ±0.03 | −0.41 ±0.10 | – | – | > 29.9 | 47 ± 3 | −0.016 ±0.008 | slowest kinetics | Stronger responses | significant activity against TRPN1 | – | – | – |
| O=S(=O)(NC1CCCCC1N1CCOCC1)c1ccc(Cl)cc1 (centres unmarked) [SF-21, 4-chloro-N-(2-morpholin-4-ylcyclohexyl)benzenesulfonamide] | 0.033 ±0.008 | 200 ± 7 | 1.38 ±0.10 | −0.55 ±0.08 | – | – | 14.2 ± 2.03 | 61 ± 2 | – | much more rapid increase than the other compounds | Stronger responses | significant activity against TRPN1 | strong reduction of the calcium imaging responses | Neither compound at concentrations of up-to 100 µM, with or without endolymph-like extracellular solution, elicited TRPML3 channel activity | elicited responses |
